Values after ≈ are worked out from the molar mass of the structure shown. Active and inactive are the calls of the source. The rule behind the calls is not given here.
B1: Thymidine kinase (Staphylococcus aureus), Q0H0G9 (protein)
chain: MYETYHSGWIECITGSMFSGKSEELIRRLRRGIYAKQKVVVFKPAIDDRYHKEKVVSHNGNAIEAINISKASEIMTHDLTNVDVIGIDEVQFFDDEIVSIVEKLSADGHRVIVAGLDMDFRGEPFEPMPKLMAVSEQVTKLQAVCAVCGSSSSRTQRLINGKPAKIDDPIILVGANESYEPRCRAHHIVAPSDNNKEEL
B2: Deoxyadenosine kinase (Staphylococcus aureus), Q0H0H0 (protein)
chain: MNNYGIPQNAIITIAGTVGVGKSTLTQALADKLNFKTSFENVEHNPYLDKFYSDFERWSFHLQIYFLAERFKEQKRMFEYGGGFVQDRSIYEDVDIFAKMHEEEGTMSKEDFKTYSDLFNAMVMTPYFPKPDVMIYLECNYDEVIDRIIERGREMEINTDPEYWKKLFKRYDDWINSFNACPVVRININEYDIHKDPESLNPMINKIARIIQTYRQVDTR
B3: Deoxyguanosine kinase (Staphylococcus aureus), Q0H0G8 (protein)
chain: MNKPFIAIEGPIGVGKSSLAHKLSQTLDFYEEKEIITENPFLSDFYEDISKWSFQTEMFFLCNRYKQFQDVTQLNQGVVSDYHIHKNKIFAKNTLSSVEFQKFSKIYDILTEDMIMPNMIIFLDADLDVLKSRIAKRNRSFEHQIEDEYLLKLKKDYREYYESLQSNGSNVVLIDTTSIDFLKNEQDYEDILHIILPMIGDITNE

Columns and labels:
Streptococcus sp. [1] = experiment: Antimicrobial activity against Streptococcus sp. 07686-2 after 20 hrs; type: functional
Procedure, shortened: (§1)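 Organisms taken from overnight Columbia blood agar, adjusted to McFarland 0.5 in 0.9% NaCl, diluted a further 10-fold, then spotted on Mueller-Hinton agar containing graded nucleoside analog concentrations. Incubated 20 h at 37°C. MIC is the lowest concentration fully inhibiting growth, judged visually.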

Staphylococcus aureus [2] = experiment: Antimicrobial activity against Staphylococcus aureus CCM 885 after 20 hrs; type: functional; conditions: CCM 885, 20 h; procedure, shortened: as §1
Staphylococcus aureus [3] = experiment: Antimicrobial activity against Staphylococcus aureus ATCC 29213 after 20 hrs; type: functional; conditions: ATCC 29213, 20 h; procedure, shortened: as §1
Streptococcus sp. [4] = experiment: Antimicrobial activity against Streptococcus sp. 07941-1 after 20 hrs; type: functional; procedure, shortened: as §1
Streptococcus sp. [5] = experiment: Antimicrobial activity against Streptococcus sp. 07706-1 after 20 hrs; type: functional; procedure, shortened: as §1
Escherichia coli [6] = experiment: Antimicrobial activity against Escherichia coli ATCC 25922 after 20 hrs; type: functional; conditions: ATCC 25922, 20 h; procedure, shortened: as §1
Escherichia coli [7] = experiment: Antibacterial activity against […] kinase-deficient Escherichia coli KY895 expressing Streptococcus pyogenes recombinant thymidine kinase; type: functional
Escherichia coli [8] = experiment: Antibacterial activity against […] kinase-deficient Escherichia coli KY895 expressing Streptococcus pyogenes recombinant deoxyadenosine kinase; type: functional
Escherichia coli [9] = experiment: Antibacterial activity against […] kinase-deficient Escherichia coli KY895 expressing Staphylococcus aureus recombinant thymidine kinase; type: functional
Staphylococcus aureus [10] = experiment: Antibacterial activity against exponentially growing Staphylococcus aureus ATCC 29213 at 0.002 ug/ml after 3 hrs by viable count susceptibility assay; type: functional, organism-based
Procedure, shortened: (§2)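 Cells grown overnight in Todd-Hewitt broth at 37°C with 5% CO2, subcultured to OD620 0.4, washed twice and diluted 1,000-fold in 10 mM Tris-HCl pH 7.5, 5 mM glucose, 10% Todd-Hewitt. Stopped with ice-cold buffer; duplicate plating on Todd-Hewitt agar for viable counts.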

Streptococcus pyogenes [11] = experiment: Antibacterial activity against 1 x 10^7 CFU Streptococcus pyogenes AP1-infected BALB/c mouse assessed as survival at 100 ug, ip after 5 days; type: functional
Procedure, shortened: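 Adult female BALB/c mice (~20 g), six per group, given ip 1 x 10^7 CFU of mid-exponential S. pyogenes AP1 (OD620 0.5, washed, in PBS). 6 h later, ip 100 µg drug or 100 µl PBS. Survival followed at regular intervals. Survivors sacrificed at 5 days. Inoculum checked by blood-agar colony counts.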

Escherichia coli [12] = experiment: Antibacterial activity against […] kinase-deficient Escherichia coli KY895 expressing Staphylococcus aureus recombinant deoxyguanosine kinase; type: functional, organism-based
Escherichia coli [13] = experiment: Antibacterial activity against […] kinase-deficient Escherichia coli KY895 expressing Staphylococcus aureus recombinant deoxyadenosine kinase; type: functional
Streptococcus pyogenes [14] = experiment: Antibacterial activity against exponentially growing Streptococcus pyogenes AP1 at 0.2 ug/ml after 3 hrs by viable count susceptibility assay; type: functional, organism-based; procedure, shortened: as §2
Streptococcus pyogenes [15] = experiment: Antimicrobial activity against Streptococcus pyogenes AP1 after 20 hrs; type: functional; conditions: AP1, 20 h; procedure, shortened: as §1
Streptococcus pyogenes [16] = experiment: Antibacterial activity against 2.5 x 10^6 CFU Streptococcus pyogenes AP1-infected BALB/c mouse assessed as protection against bacterial dissemination in spleen at 100 ug, ip administered 6 hrs after bacterial infection and measured after 24 hrs postinfection; type: functional, organism-based
[17] = substrate: Cc1cn([C@H]2C[C@H](O)[C@@H](CO)O2)c(=O)[nH]c1=O; experiment: (§3) Activity of Staphylococcus aureus CCM 885 recombinant thymidine kinase
Procedure, shortened: (§4)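 GST-fused SaTK expressed in E. coli BL21 (100 µM IPTG, 6 h at 25°C), purified on glutathione-Sepharose and cleaved from GST with thrombin. Initial velocities from four time samples, DE-81 filter-paper assay with tritium-labeled deoxyribonucleoside substrates at various concentrations. Michaelis-Menten nonlinear regression.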

[18] = substrate: Cc1cn([C@H]2C[C@H](N=[N+]=[N-])[C@@H](CO)O2)c(=O)[nH]c1=O; experiment: as §3; procedure, shortened: as §4
[19] = substrate: Cc1cn([C@H]2C[C@H](O)[C@@H](CO)O2)c(=O)[nH]c1=O; experiment: (§5) Ratio of kcat to Km for Staphylococcus aureus CCM 885 recombinant thymidine kinase; procedure, shortened: as §4
[20] = substrate: Cc1cn([C@H]2C[C@H](N=[N+]=[N-])[C@@H](CO)O2)c(=O)[nH]c1=O; experiment: as §5; procedure, shortened: as §4
[21] = substrate: Nc1ccn([C@H]2C[C@H](O)[C@@H](CO)O2)c(=O)n1; experiment: (§6) Ratio of kcat to Km for Staphylococcus aureus CCM 885 recombinant deoxyadenosine kinase
Procedure, shortened: (§7)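 Recombinant S. aureus kinase cut from a GST fusion (pGEX-2T, E. coli BL21) by thrombin. Initial velocities taken from four time samples in a DE-81 filter-paper assay with tritiated substrates at varied concentrations. Fits by nonlinear regression to Michaelis-Menten, or to the substrate-inhibition equation where needed.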

[22] = substrate: Nc1ccn([C@@H]2O[C@H](CO)[C@@H](O)C2(F)F)c(=O)n1; experiment: as §6; procedure, shortened: as §7
[23] = substrate: Nc1ncnc2c1ncn2[C@H]1C[C@H](O)[C@@H](CO)O1; experiment: as §6; procedure, shortened: as §7
[24] = substrate: Nc1ccn([C@H]2C[C@H](O)[C@@H](CO)O2)c(=O)n1; experiment: (§8) Activity of Staphylococcus aureus CCM 885 recombinant deoxyadenosine kinase; procedure, shortened: as §7
[25] = substrate: Nc1ccn([C@@H]2O[C@H](CO)[C@@H](O)C2(F)F)c(=O)n1; experiment: as §8; procedure, shortened: as §7
[26] = substrate: Nc1ncnc2c1ncn2[C@H]1C[C@H](O)[C@@H](CO)O1; experiment: as §8; procedure, shortened: as §7
[27] = substrate: Nc1nc(O)c2ncn([C@H]3C[C@H](O)[C@@H](CO)O3)c2n1; experiment: Ratio of kcat to Km for Staphylococcus aureus CCM 885 recombinant deoxyguanosine kinase; procedure, shortened: as §7
[28] = substrate: Nc1nc(O)c2ncn([C@H]3C[C@H](O)[C@@H](CO)O3)c2n1; experiment: Activity of Staphylococcus aureus CCM 885 recombinant deoxyguanosine kinase; procedure, shortened: as §7

Molecule	MIC (Streptococcus sp. [1]) [µM]	MIC (Staphylococcus aureus [2]) [µM]	MIC (Staphylococcus aureus [3]) [µM]	MIC (Streptococcus sp. [4]) [µM]	MIC (Streptococcus sp. [5]) [µM]	MIC (Escherichia coli [6]) [µM]	other results
Nc1nc(Cl)nc2c1ncn2[C@H]1C[C@H](O)[C@@H](CO)O1 [CLADRIBINE]	100 (≈ 28.6 µg/mL)	> 100	> 100	100 (≈ 28.6 µg/mL)	100 (≈ 28.6 µg/mL)	> 100	
Nc1ccn([C@@H]2O[C@H](CO)[C@@H](O)[C@@H]2O)c(=O)n1 [CYTARABINE]	> 1000	> 1000	> 1000	> 1000	> 1000	> 1000	
CCc1cn([C@H]2C[C@H](O)[C@@H](CO)O2)c(=O)[nH]c1=O [EDOXUDINE]	> 316	> 316	> 316	> 316	> 316	> 316	
O=c1[nH]c(=O)n([C@H]2C[C@H](O)[C@@H](CO)O2)cc1F [FLOXURIDINE]	10 (≈ 2.46 µg/mL)	0.00316 (≈ 0.000778 µg/mL)	0.01 (≈ 0.00246 µg/mL)	0.1 (≈ 0.0246 µg/mL)	0.316 (≈ 0.0778 µg/mL)	1 (≈ 0.246 µg/mL)	
Nc1nc(F)nc2c1ncn2[C@@H]1O[C@H](CO)[C@@H](O)[C@@H]1O [FLUDARABINE]	> 100	> 100	> 100	> 100	> 100	> 100	
Nc1ccn([C@@H]2O[C@H](CO)[C@@H](O)C2(F)F)c(=O)n1 [GEMCITABINE]	0.1 (≈ 0.0263 µg/mL)	0.1 (≈ 0.0263 µg/mL)	0.1 (≈ 0.0263 µg/mL)	0.01 (≈ 0.00263 µg/mL)	0.0316 (≈ 0.00832 µg/mL)	> 1000	Activity (Escherichia coli [7]): inactive; MIC (Escherichia coli [8]): 0.0316 µM; Activity (Escherichia coli [9]): inactive; Activity (Staphylococcus aureus [10]): Active; Activity (Streptococcus pyogenes [11]): 83%; Activity (Escherichia coli [12]): inactive; MIC (Escherichia coli [13]): 0.001 µM; Activity (Streptococcus pyogenes [14]): Active; MIC (Streptococcus pyogenes [15]): 0.1 µM (≈ 0.0263 µg/mL); Activity (Streptococcus pyogenes [16]): Active
Cc1cn([C@H]2C[C@H](N=[N+]=[N-])[C@@H](CO)O2)c(=O)[nH]c1=O [ZIDOVUDINE]	> 316	> 316	> 316	316 (≈ 84.4 µg/mL)	> 316	10 (≈ 2.67 µg/mL)	MIC (Escherichia coli [7]): 0.01 µM; Activity (Escherichia coli [8]): inactive; MIC (Escherichia coli [9]): 0.0316 µM; Activity (Escherichia coli [12]): inactive; Activity (Escherichia coli [13]): inactive
B1							Km [17]: 2.8 µM; Vmax [17]: 1.2 U/mg; kcat [17]: 0.44 s⁻¹; Km [18]: 11.6 µM; Vmax [18]: 4 U/mg; kcat [18]: 1.48 s⁻¹; kcat/Km [19]: 1.6 ×10⁵ /M/s; kcat/Km [20]: 1.29 ×10⁵ /M/s
B2							kcat/Km [21]: 1.62 ×10⁴ /M/s; kcat/Km [22]: 9.81 ×10² /M/s; kcat/Km [23]: 6.22 ×10⁴ /M/s; Km [24]: 34.4 µM; Vmax [24]: 1.3 U/mg; kcat [24]: 0.56 s⁻¹; Km [25]: 192 µM; Vmax [25]: 0.43 U/mg; kcat [25]: 0.19 s⁻¹; Km [26]: 29.2 µM; Vmax [26]: 4.1 U/mg; kcat [26]: 1.82 s⁻¹
B3							kcat/Km [27]: 5.17 ×10⁵ /M/s; Km [28]: 1.1 µM; Vmax [28]: 1.4 U/mg; kcat [28]: 0.57 s⁻¹
